ChEMBL document CHEMBL1127642, “Potent, selective, and systemically-available inhibitors of acyl-coenzyme A:cholesterol acyl transferase (ACAT)” (J Med Chem, 1994)
Activity calls are given as the source filed them. The calls are words filed in the database; no cut-off is given here.

Assays:
[1] = target: T1, Sterol O-acyltransferase 1 (Rattus norvegicus, UniProt O70536); test: In vitro potency was determined using Acyl coenzyme A:cholesterol acyltransferase in liver microsomes from rats; design: species or system Microsome
T1 sequence (O70536 whole entry): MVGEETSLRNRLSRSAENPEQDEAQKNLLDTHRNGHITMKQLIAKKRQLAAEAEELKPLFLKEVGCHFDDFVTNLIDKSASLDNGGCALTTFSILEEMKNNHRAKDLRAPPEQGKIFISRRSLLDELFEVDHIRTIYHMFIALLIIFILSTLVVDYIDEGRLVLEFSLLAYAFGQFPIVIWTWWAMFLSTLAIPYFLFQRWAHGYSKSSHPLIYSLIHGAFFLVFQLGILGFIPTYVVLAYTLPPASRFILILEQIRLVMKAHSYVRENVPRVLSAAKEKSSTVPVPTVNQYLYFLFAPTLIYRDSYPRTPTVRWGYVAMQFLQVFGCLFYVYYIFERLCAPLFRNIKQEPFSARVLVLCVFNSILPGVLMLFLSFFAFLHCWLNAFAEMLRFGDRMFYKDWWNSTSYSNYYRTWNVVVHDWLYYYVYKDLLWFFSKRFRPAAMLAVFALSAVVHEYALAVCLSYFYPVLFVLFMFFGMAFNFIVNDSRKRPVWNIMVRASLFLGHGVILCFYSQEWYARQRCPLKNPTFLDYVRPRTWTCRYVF
Outline: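 Enzyme source was liver microsomes prepared from chow-fed Sprague-Dawley rats, assayed for ACAT activity by the Billheimer method. IC50 was determined.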

Cricetinae gen. sp. = test: Effects on cholesterol absorption in hamsters; format: functional, organism-based; conditions: Cricetulus griseus
Outline: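 Cholesterol-fed hamsters received radiolabeled cholesterol in a liquid diet together with the drug, and untreated controls were included. Animals were sacrificed 24 h later. Absorption inhibition was estimated from plasma and liver radioactivity relative to controls. Dose-response studies gave ED50, and chow-fed hamsters were also tested.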

[2] = Dose required for 50 percent inhibition of lecithin cholesterol acyl transferase in vitro in rats at 30 uM; No effect
[3] = target: T2, 3-hydroxy-3-methylglutaryl-coenzyme A reductase (Rattus norvegicus) (UniProt P51639); test: Dose required for 50 percent inhibition of 3-Hydroxy-3-methylglutaryl coenzyme A reductase in vitro in rats at 100 uM; No effect
T2 sequence (whole entry): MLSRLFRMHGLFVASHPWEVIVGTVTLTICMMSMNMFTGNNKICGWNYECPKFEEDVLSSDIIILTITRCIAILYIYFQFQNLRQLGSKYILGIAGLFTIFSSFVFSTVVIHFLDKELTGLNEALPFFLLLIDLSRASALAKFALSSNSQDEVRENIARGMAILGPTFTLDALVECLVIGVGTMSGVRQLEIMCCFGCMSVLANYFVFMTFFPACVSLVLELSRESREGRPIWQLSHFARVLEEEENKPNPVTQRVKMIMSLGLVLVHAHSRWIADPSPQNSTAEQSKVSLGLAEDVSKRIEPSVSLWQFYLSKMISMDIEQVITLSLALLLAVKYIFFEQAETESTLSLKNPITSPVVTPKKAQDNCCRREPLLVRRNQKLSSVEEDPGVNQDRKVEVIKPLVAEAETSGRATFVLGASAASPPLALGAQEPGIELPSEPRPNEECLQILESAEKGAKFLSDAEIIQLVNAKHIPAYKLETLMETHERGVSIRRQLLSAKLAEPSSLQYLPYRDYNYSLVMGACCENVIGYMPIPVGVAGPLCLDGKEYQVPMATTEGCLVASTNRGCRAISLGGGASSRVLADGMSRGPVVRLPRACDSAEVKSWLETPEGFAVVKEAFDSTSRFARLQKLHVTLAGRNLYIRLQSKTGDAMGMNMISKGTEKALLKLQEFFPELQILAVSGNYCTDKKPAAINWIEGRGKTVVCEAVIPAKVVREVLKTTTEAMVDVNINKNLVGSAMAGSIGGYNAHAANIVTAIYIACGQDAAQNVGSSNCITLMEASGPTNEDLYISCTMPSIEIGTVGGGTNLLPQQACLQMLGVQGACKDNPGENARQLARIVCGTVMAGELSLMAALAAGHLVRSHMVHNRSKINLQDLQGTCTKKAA

Oryctolagus cuniculus = test: Evaluation for the plasma cholesterol lowering in rabbits at the dose 5 mg/kg; format: functional, organism-based; design: dose 5 mg/kg
Outline: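 Cholesterol-fed New Zealand White rabbits: diet with 0.4% cholesterol and 5% peanut oil for 4 weeks, drug given over the final 3 weeks at a single dose of 5 mg/kg. Read-out is total plasma cholesterol (mg/dL) against untreated controls, mean ± standard deviation, n = 5 per group.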

[4] = target: T3, Sterol O-acyltransferase 1 (Rattus norvegicus) (UniProt O70536); conditions: 0.135 uM
T3 sequence (whole entry): T1 sequence (O70536 whole entry)

[5] = target: T4, Bile salt-activated lipase (Bos taurus) (UniProt P30122); test: Dose required for 50 percent inhibition of Pancreatic cholesterol esterase in vitro in rats at 300 uM; No effect
T4 sequence (whole entry): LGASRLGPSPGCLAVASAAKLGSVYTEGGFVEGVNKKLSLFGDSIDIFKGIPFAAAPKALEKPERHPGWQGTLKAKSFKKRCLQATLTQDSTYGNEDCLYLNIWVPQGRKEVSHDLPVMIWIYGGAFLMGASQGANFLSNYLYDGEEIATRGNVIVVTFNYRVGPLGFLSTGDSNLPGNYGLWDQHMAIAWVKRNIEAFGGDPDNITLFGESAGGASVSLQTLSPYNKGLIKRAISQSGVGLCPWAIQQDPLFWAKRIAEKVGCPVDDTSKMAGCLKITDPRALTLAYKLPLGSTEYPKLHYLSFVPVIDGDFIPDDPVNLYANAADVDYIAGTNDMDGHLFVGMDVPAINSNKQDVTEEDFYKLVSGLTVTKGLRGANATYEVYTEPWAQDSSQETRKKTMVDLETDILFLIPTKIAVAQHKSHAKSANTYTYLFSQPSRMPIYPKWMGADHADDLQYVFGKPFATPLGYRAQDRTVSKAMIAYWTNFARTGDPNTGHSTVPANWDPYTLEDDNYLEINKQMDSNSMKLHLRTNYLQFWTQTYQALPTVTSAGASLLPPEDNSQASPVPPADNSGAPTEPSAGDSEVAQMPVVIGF

[6] = Dose required for 50 percent inhibition of lecithin cholesterol acyl transferase in vitro in rats at 300 uM; No effect
[7] = Dose required for 50 percent inhibition of rat Pancreatic cholesterol esterase in vitro No effect at 300 uM

**Q.** With `CCCCCCCC[C@@H](SCCCCCC)C(=O)Nc1c(SC)ccc2ncccc12` as the molecule, how does the IC50 [1] read?
**A.** 750 nM

**Q.** With `CCCCCCCC[C@H](SCCCCCC)C(=O)Nc1c(SC)ccc2ncccc12` as the molecule, how does the Absorption (Cricetinae gen. sp.) read?
**A.** 0.24 mg/kg

**Q.** What about the inhibition [2] of the same molecule?
**A.** inactive

**Q.** And the inhibition [3]?
**A.** inactive

**Q.** What about the Level (Oryctolagus cuniculus) of the same molecule?
**A.** 123 mg/dL

**Q.** What about the IC50 [1] of the same molecule?
**A.** 135 nM

**Q.** And the inhibition [4]?
**A.** 50%

**Q.** Which IC50 [1] does the source give for `CCCCCCCCC(SCCCCCC)C(=O)Nc1c(SC)cc(C)nc1SC` (single isomer, unassigned) here?
**A.** 160 nM

**Q.** For `CCCCCCCC[C@H](SCCCCCC)C(=O)Nc1c(SC)cc(C)nc1SC`, which inhibition [5] is on record?
**A.** inactive

**Q.** And the Absorption (Cricetinae gen. sp.)?
**A.** 0.009 mg/kg

**Q.** What about the inhibition [6] of the same molecule?
**A.** inactive

**Q.** What about the inhibition [7] of the same molecule?
**A.** inactive

**Q.** And the Level (Oryctolagus cuniculus)?
**A.** 98 mg/dL

**Q.** What about the IC50 [1] of the same molecule?
**A.** 22 nM
